Tests used:
Mus musculus = test: In vivo duration of action required to prevent death in mice, after i.v. administration of U-46619 (2 mg/kg) at 0.2 mg/kg p.o.; settings: po
Homo sapiens [1] = species on record: Homo sapiens; test: Inhibitory activity against platelet aggregation, induced by U-46619 in human platelet rich plasma; format: functional; settings: read-out: I50
Outline: (§1)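 Human platelet-rich plasma. Aggregation was induced by exogenous arachidonic acid or by the TxA2 mimetic U-46,619, each at a single fixed agonist level. I50 was taken as the antagonist concentration giving 50% inhibition of aggregation.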

Thromboxane A2 receptor = biological target: T1, Thromboxane A2 receptor (Homo sapiens, UniProt P21731); test: Inhibitory binding activity against TXA2 receptor in human platelet membrane, using [3H]-SQ 29548 as the radioligand
T1 sequence (P21731 whole entry): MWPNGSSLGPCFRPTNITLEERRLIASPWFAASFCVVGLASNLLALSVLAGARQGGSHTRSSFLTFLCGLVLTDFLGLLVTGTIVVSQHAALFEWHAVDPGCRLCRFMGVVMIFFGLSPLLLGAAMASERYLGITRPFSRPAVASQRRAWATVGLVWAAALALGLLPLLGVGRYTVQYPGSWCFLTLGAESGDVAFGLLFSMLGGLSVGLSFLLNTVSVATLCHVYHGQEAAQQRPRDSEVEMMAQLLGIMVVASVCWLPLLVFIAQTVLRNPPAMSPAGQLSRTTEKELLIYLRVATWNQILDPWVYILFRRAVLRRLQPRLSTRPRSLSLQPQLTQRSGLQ
Outline: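 Competition binding of [3H]-SQ 29,548 to TxA2 receptors in human platelet membranes, measured as inhibition of specific binding. Kd (inhibition constant) was calculated from each compound's I50 value. A slope factor is also reported.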

Homo sapiens [2] = species on record: Homo sapiens; test: Inhibitory activity against platelet aggregation, induced by arachidonic acid in human platelet rich plasma; format: functional; settings: read-out: I50
Outline: as §1

[3] = Partition coefficient (logP); format: physicochemical; settings: octanol/water
Outline: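 log P came from reversed-phase TLC Rm values on C18 plates. Eluent was acetone in 0.5 M aqueous KBr, buffered with 0.25 N triethylammonium phosphate to pH 7.3. Values were converted with a calibration curve built from shake-flask partition coefficients (pH 7.0) of seven oxabicycloheptane compounds spanning a range of lipophilicities.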

| Structure (SMILES) | IC50 (Homo sapiens [1]) | Kd (Thromboxane A2 receptor) | IC50 (Homo sapiens [2]) | T50 (Mus musculus) | logP [3] |
| --- | --- | --- | --- | --- | --- |
| CCCNC(=O)c1coc(C2C3CCC(O3)C2Cc2ccccc2CCC(=O)O)n1 (stereo not drawn) | 53 nM | 10 nM | 8 nM | 2.3 h | 0.4 |
| O=C(NCCCCC1CCCCC1)c1coc(C2C3CCC(O3)C2Cc2ccccc2C(=O)O)n1 (stereo not drawn) | 171 nM | – | 52 nM | – | – |
| CC(C)(C)CCNC(=O)c1coc(C2C3CCC(O3)C2Cc2ccccc2CCC(=O)O)n1 (stereo not drawn) | 28 nM | 2.9 nM | 8 nM | 13.5 h | 1.23 |
| O=C(O)CCc1ccccc1CC1C2CCC(O2)C1c1nc(C(=O)NCCCCc2ccc(Cl)cc2)co1 (stereo not drawn) | – | 0.2 nM | – | 18.6 h | 3.52 |
| O=C(O)CCc1ccccc1CC1C2CCC(O2)C1c1nc(C(=O)OCCCCC2CCCCC2)co1 (stereo not drawn) | 10 nM | 1 nM | 2 nM | – | – |
| CCOC(=O)CCc1ccccc1CC1C2CCC(O2)C1c1nc(C(=O)NCCCCC2CCCCC2)co1 (stereo not drawn) | – | – | 290 nM | – | – |
| O=C(O)CCc1ccccc1CC1C2CCC(O2)C1c1nc(C(=O)NC2CCCCC2)co1 (stereo not drawn) | – | 4.5 nM | – | 8.3 h | 0.89 |
| O=C(O)CCc1ccccc1CC1C2CCC(O2)C1c1nc(C(=O)NCCCCc2ccc(F)cc2)co1 (stereo not drawn) | 11 nM | 3.9 nM | 4 nM | 22.5 h | 2.17 |
| CC(C)(Cc1ccccc1CC1C2CCC(O2)C1c1nc(C(=O)NCCCCC2CCCCC2)co1)C(=O)O (stereo not drawn) | 13 nM | 36 nM | 4 nM | – | – |
| O=C(O)CCc1ccccc1CC1C2CCC(O2)C1c1nc(C(=O)Nc2ccc(Cl)cc2)co1 (stereo not drawn) | – | – | 6 nM | 25.8 h | 2.52 |
| CCC(C)(C)NC(=O)c1coc(C2C3CCC(O3)C2Cc2ccccc2CCC(=O)O)n1 (stereo not drawn) | 30 nM | 0.8 nM | 12 nM | 8.8 h | 0.51 |
| O=C(O)CCc1ccccc1CC1C2CCC(O2)C1c1nc(C(=O)NCCc2ccccc2)co1 (stereo not drawn) | 30 nM | 0.7 nM | 9 nM | 4 h | 0.98 |
| CC(C)(C)NC(=O)c1coc(C2C3CCC(O3)C2Cc2ccccc2CCC(=O)O)n1 (stereo not drawn) | 61 nM | 19 nM | 12 nM | 7.4 h | -0.02 |
| CC(C)NC(=O)c1coc(C2C3CCC(O3)C2Cc2ccccc2CCC(=O)O)n1 (stereo not drawn) | 63 nM | 26 nM | 7 nM | 10 h | 0.05 |
| O=C(O)CCc1ccccc1CC1C2CCC(O2)C1c1nc(C(=O)NCCC2CCCCC2)co1 (stereo not drawn) | – | 0.7 nM | 2 nM | 8.3 h | 1.03 |
| O=C(O)CCc1ccccc1CC1C2CCC(O2)C1c1nc(C(=O)Nc2ccccc2)co1 (stereo not drawn) | – | – | 12 nM | – | 1.19 |
| CS(=O)(=O)NC(=O)CCc1ccccc1CC1C2CCC(O2)C1c1nc(C(=O)NCCCCC2CCCCC2)co1 (stereo not drawn) | – | 1.6 nM | 2 nM | – | – |
| O=C(O)Cc1ccccc1CC1C2CCC(O2)C1c1nc(C(=O)NCCCCC2CCCCC2)co1 (stereo not drawn) | 97 nM | 19 nM | 14 nM | – | – |
| CCCCCCCCCCNC(=O)c1coc(C2C3CCC(O3)C2Cc2ccccc2CCC(=O)O)n1 (stereo not drawn) | – | 5.8 nM | – | 4.3 h | 3.86 |
| CCCCCN(C)C(=O)c1coc(C2C3CCC(O3)C2Cc2ccccc2CCC(=O)O)n1 (stereo not drawn) | – | 11 nM | 9 nM | 11.3 h | 1 |
| CNC(=O)c1coc(C2C3CCC(O3)C2Cc2ccccc2CCC(=O)O)n1 (stereo not drawn) | – | 45 nM | – | 7.5 h | -0.11 |
| COc1ccc(NC(=O)c2coc(C3C4CCC(O4)C3Cc3ccccc3CCC(=O)O)n2)cc1 (stereo not drawn) | – | – | 6 nM | – | 0.95 |

Second part, led by results:

| IC50 (Homo sapiens [1]) | Kd (Thromboxane A2 receptor) | IC50 (Homo sapiens [2]) | Structure (SMILES) | T50 (Mus musculus) | logP [3] |
| --- | --- | --- | --- | --- | --- |
| 34 nM | 1.2 nM | 12 nM | O=C(O)Cc1cccc(CC2C3CCC(O3)C2c2nc(C(=O)NCCCCC3CCCCC3)co2)c1 (stereo not drawn) | – | – |
| – | – | 1580 nM | O=C(O)Cc1ccccc1CCC1C2CCC(O2)C1c1nc(C(=O)NCCCCC2CCCCC2)co1 (stereo not drawn) | – | – |
| – | 18.4 nM | 110 nM | O=C(O)c1cccc(CCC2C3CCC(O3)C2c2nc(C(=O)NCCCCC3CCCCC3)co2)c1 (stereo not drawn) | – | – |
| 9 nM | 10.6 nM | 2 nM | O=C(O)CCc1ccccc1CC1C2CCC(O2)C1c1nc(C(=S)NCCCCC2CCCCC2)co1 (stereo not drawn) | – | – |
| – | – | 26 nM | CS(=O)(=O)c1ccc(CCCCNC(=O)c2coc(C3C4CCC(O4)C3Cc3ccccc3CCC(=O)O)n2)cc1 (stereo not drawn) | – | 0.32 |
| 35 nM | 20 nM | 15 nM | O=C(O)CCc1ccccc1CC1C2CCC(O2)C1c1nc(C(=O)NCCCCCO)co1 (stereo not drawn) | – | 1.07 |
| 137 nM | 22 nM | 30 nM | O=C(O)CCc1ccccc1CC1C2CCC(O2)C1c1nc(C(=O)NCCCCN2CCCCC2)co1 (stereo not drawn) | – | 0.53 |
| – | 2.9 nM | 6 nM | CSc1ccc(CCCCNC(=O)c2coc(C3C4CCC(O4)C3Cc3ccccc3CCC(=O)O)n2)cc1 (stereo not drawn) | – | 1.66 |
| 62 nM | 0.3 nM | 16 nM | COc1ccc(CCCCNC(=O)c2coc(C3C4CCC(O4)C3Cc3ccccc3CCC(=O)O)n2)cc1 (stereo not drawn) | – | 2.49 |
| – | 0.85 nM | 6 nM | O=C(O)CCCc1ccccc1CC1C2CCC(O2)C1c1nc(C(=O)NCCCCC2CCCCC2)co1 (stereo not drawn) | – | – |
| 2760 nM | – | 320 nM | O=C(O)CCc1ccccc1CC1C2CCC(O2)C1c1nc(/C=C/CCCCC2CCCCC2)co1 (stereo not drawn) | – | – |
| 82 nM | 22 nM | 27 nM | O=C(O)CCc1ccccc1CC1C2CCC(O2)C1c1nc(C(=O)NCCCCC(=O)NC2CCCCC2)co1 (stereo not drawn) | – | 1.18 |
| 258 nM | – | 44 nM | NC(=O)c1coc(C2C3CCC(O3)C2Cc2ccccc2CCC(=O)O)n1 (stereo not drawn) | – | -0.78 |
| – | – | 64 nM | CC(C)(CCCCNC(=O)c1coc(C2C3CCC(O3)C2Cc2ccccc2CCC(=O)O)n1)C(=O)O (stereo not drawn) | – | 0.5 |
| 8 nM | 3.2 nM | 7 nM | O=C(O)COc1ccccc1CC1C2CCC(O2)C1c1nc(C(=O)NCCCCC2CCCCC2)co1 (stereo not drawn) | – | – |
| 29 nM | 4.8 nM | 12 nM | O=C(O)CCc1ccccc1CC1C2CCC(O2)C1c1nc(C(=O)NCCCCC(F)(F)F)co1 (stereo not drawn) | – | 1.59 |
| – | – | 31000 nM | O=C(O)CCc1ccccc1CC1C2CCC(O2)C1c1nc(CO)co1 (stereo not drawn) | – | – |
| – | 0.5 nM | 12 nM | O=C(O)CCc1ccccc1CC1C2CCC(O2)C1c1nc(C(=O)NCCCCc2ccc(O)cc2)co1 (stereo not drawn) | – | 1.49 |
| 616 nM | – | 63 nM | O=C(O)CCc1ccccc1CCC1C2CCC(O2)C1c1nc(C(=O)NCCCCC2CCCCC2)co1 (stereo not drawn) | – | – |
| – | 112 nM | 1540 nM | O=C(NCCCCC1CCCCC1)c1coc(C2C3CCC(O3)C2Cc2ccccc2CCCO)n1 (stereo not drawn) | – | – |
| 11 nM | 0.05 nM | 4 nM | O=C(O)CCc1ccccc1CC1C2CCC(O2)C1c1nc(C(=O)CCCCCC2CCCCC2)co1 (stereo not drawn) | – | – |
| – | 16.3 nM | 146 nM | O=C(O)Cc1cccc(CCC2C3CCC(O3)C2c2nc(C(=O)NCCCCC3CCCCC3)co2)c1 (stereo not drawn) | – | – |
| – | – | 2 nM | CN(CCCCC1CCCCC1)C(=O)c1coc(C2C3CCC(O3)C2Cc2ccccc2CCC(=O)O)n1 (stereo not drawn) | – | 3.89 |
| – | – | 1070 nM | NC(=O)CCc1ccccc1CC1C2CCC(O2)C1c1nc(C(=O)NCCCCC2CCCCC2)co1 (stereo not drawn) | – | – |

Source: ChEMBL document CHEMBL1126688, “Interphenylene 7-oxabicyclo[2.2.1]heptane oxazoles. Highly potent, selective, and long-acting thromboxane A2 receptor antagonists” (J Med Chem, 1993)
